# Laboratory results: ChEMBL document CHEMBL1123118, “Substrate probes for the mechanism of aromatic hydroxylation catalyzed by cytochrome P-450: selectively deuterated analogues of warfarin” (J Med Chem, 1985)
# What was measured:
# [1] = organism: Rattus norvegicus; assay: Compound incubated with microsomal preparations from phenobarbital treated male rats with the substrate rac 8-D and the amount of deuterium retained was reported after normal workup; format: ADME
# Outline: (§1)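 Liver microsomes from male Sprague-Dawley rats (140–160 g), untreated or pretreated with phenobarbital or β-naphthoflavone; protein set to 10 mg/mL. The 1-mL mix held substrate, an NADP+/glucose 6-phosphate/MgCl2 cofactor solution, glucose-6-phosphate dehydrogenase and microsomes in 0.05 M phosphate pH 7.4. It ran 10 min at 37 °C, in duplicate. Hydroxywarfarins were measured by capillary GC-MS, and % deuterium retention was calculated as product over substrate incorporation.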
# [2] = organism: Rattus norvegicus; assay: Compound incubated with microsomal preparations from beta-naphthoflavone-treated male rats with the substrate rac 7-D and the amount of deuterium retained was reported after reincubation followed by normal workup; format: ADME
# [3] = organism: Rattus norvegicus; assay: Amount of deuterium retained was reported after reincubation followed by normal workup in phenobarbital treated male rats; format: ADME, organism-based
# [4] = organism: Rattus norvegicus; assay: Amount of deuterium retained was reported after normal workup in beta-naphthoflavone-treated male rats with the substrate rac 7-D; format: ADME, organism-based; outline: as §1
# [5] = organism: Rattus norvegicus; assay: Amount of deuterium retained was reported after normal workup in rats; format: ADME, organism-based; outline: as §1
# [6] = organism: Rattus norvegicus; assay: Amount of deuterium retained was reported after reincubation followed by normal workup in phenobarbital treated male rats with rac 8-D; format: ADME, organism-based
Deuterium retention [1],Deuterium retention [2],Deuterium retention [3],Deuterium retention [4],Deuterium retention [5],Deuterium retention [6],Structure (SMILES)
84%,50%,76%,52%,76%,83%,CC(=O)CC(c1ccccc1)c1c(O)oc2cc(O)ccc2c1=O (centres undefined)
90%,84%,65%,84%,66%,89%,CC(=O)CC(c1ccccc1)c1c(O)oc2ccc(O)cc2c1=O (centres undefined)
92%,83%,85%,86%,84%,91%,CC(=O)CC(c1ccc(O)cc1)c1c(O)oc2ccccc2c1=O (centres undefined)
58%,76%,83%,76%,82%,58%,CC(=O)CC(c1ccccc1)c1c(O)oc2c(O)cccc2c1=O (centres undefined)
